Results gathered from unrelated publications.
Compare with care: the assays were run in different laboratories.
SIRT6: NAD-dependent protein deacylase sirtuin-6 (SIRT6, Homo sapiens, UniProt Q8N6T7)
FASN: Fatty acid synthase (FASN, Gallus gallus, UniProt P12276)
PTPRC: Receptor-type tyrosine-protein phosphatase C (PTPRC, Homo sapiens, UniProt P08575)
CTSB: Cathepsin B (CTSB, Homo sapiens, UniProt P07858)
ALK: ALK tyrosine kinase receptor (ALK, Homo sapiens, UniProt Q9UM73)
SLC47A1: Multidrug and toxin extrusion protein 1 (SLC47A1, Homo sapiens, UniProt Q96FL8)
CCR2: C-C chemokine receptor type 2 (CCR2, Homo sapiens, UniProt P41597)
MAPK10: Mitogen-activated protein kinase 10 (MAPK10, Homo sapiens, UniProt P53779)

O=C(NO)c1ccc(C(=O)NOCc2ccc(C(F)(F)F)cc2)cc1
IC50 (SIRT6; enzyme activity, inhibitor, fluorescence): 8.34 µM

C=C(C)[C@H](CC=C(C)C)Cc1c(O)cc(OC)c(C(=O)/C=C/c2ccc(O)cc2O)c1O
IC50 (FASN; enzyme activity, inhibitor, radiometric): 9.6 µM

O=c1cc(-c2ccc3c(c2)OCO3)oc2c1ccc1occc12
IC50 (Cyclin-dependent kinase 2, with cyclin E1 (CDK2, Homo sapiens, UniProt P24941); enzyme activity, inhibitor, ADP detection): > 100 µM

CN[C@H]1CC[C@@H](c2ccc(Cl)c(Cl)c2)c2ccccc21
IC50 (PTPRC; enzyme activity, inhibitor, fluorescence): 80 µM

Cc1nc2ccccc2c(=O)n1NC(=O)CSc1nc2ccccc2c(=O)n1-c1ccccc1
IC50 (CTSB; enzyme activity, inhibitor): 62.8 µM

CCN(CC)C(=S)SSC(=S)N(CC)CC
IC50 (PTPRC; enzyme activity, inhibitor, fluorescence): > 500 µM

N#Cc1ccc(COC[C@H]2O[C@@H](n3c(NCc4ccc(Cl)c(Cl)c4)nc4c(N)ncnc43)[C@H](O)[C@@H]2O)cc1
IC50 (Heat shock cognate 71 kDa protein (HSPA8, Homo sapiens, UniProt P11142); ligand displacement, FP): 0.39 µM

CCCC#Cc1ccc2c(n1)[nH]c1ccccc12
IC50 (ALK; enzyme activity, inhibitor, ELISA): > 10 µM

Nc1nonc1-n1cc(C(=O)N/N=C/c2cccc(O)c2O)nn1
IC50 (SIRT6; enzyme activity, inhibitor, fluorescence): 13.8 µM

CCS(=O)(=O)N1CC(CC#N)(n2cc(-c3ncnc4[nH]ccc34)cn2)C1
IC50 (SLC47A1; transporter uptake, inhibitor, radiometric; 2 min): 76.7 µM

c1ccc(-c2ccc(-c3cnc4[nH]c5ccccc5c4c3)cc2)cc1
IC50 (ALK; enzyme activity, inhibitor, ELISA): > 10 µM

NC(=O)c1ccc[n+]([C@@H]2O[C@H](COP(=O)([O-])OP(=O)(O)OC[C@H]3O[C@@H](n4cnc5c(N)ncnc54)[C@H](O)[C@@H]3O)[C@@H](O)[C@H]2O)c1
IC50 (Protein mono-ADP-ribosyltransferase PARP14 (PARP14, Homo sapiens, UniProt Q460N5); enzyme activity, inhibitor): 110 µM

Cc1cccc(-c2cc(C)n[nH]2)c1
IC50 (ALK; enzyme activity, inhibitor, TR-FRET): 230 µM

CN(Cc1ccc(NC(=O)C2=Cc3cc(-c4ccc(OCCCCCO)cc4)ccc3CCC2)cc1)C1CCOCC1
IC50 (CCR2; ligand displacement, radioligand; cell membranes): 0.326 µM

N[C@@H](CC(=O)N1CCN(C(c2ccc(F)cc2)c2ccc(F)cc2)CC1)C(=O)N1Cc2ccccc2C1
IC50 (Dipeptidyl peptidase 9 (DPP9, Homo sapiens, UniProt Q86TI2); enzyme activity, inhibitor): 0.322 µM

Cc1cc(-c2cc(C#N)ccc2O[C@@H]2C[C@]2(CN)c2ccc(F)cc2F)n[nH]1 (racemic)
IC50 (ALK; enzyme activity, inhibitor, TR-FRET): 0.029 µM

C=CC(=O)Nc1ccc(N2CCC[C@@H](Nc3ncc(Cl)c(-c4c[nH]c5ccccc45)n3)C2)cc1C
IC50 (Cyclin-dependent kinase 2, with cyclin A (CDK2, Homo sapiens, UniProt P24941); enzyme activity, inhibitor, FRET): 1.1 µM

COc1ccc2c(Oc3ccc4c(C(=O)Nc5ccccc5N)cccc4c3)ccnc2c1
IC50 (Tyrosine-protein kinase Fyn (FYN, Homo sapiens, UniProt P06241); enzyme activity, inhibitor): > 0.5 µM

Nc1nonc1-n1cc(C(=O)N/N=C/c2ccccc2C(=O)O)nn1
IC50 (SIRT6; enzyme activity, inhibitor, fluorescence): 59.5 µM

CN(Cc1ccc(NC(=O)C2=Cc3cc(-c4ccc(OCCCCCF)cc4)ccc3CCC2)cc1)C1CCOCC1
IC50 (CCR2; calcium signal, antagonist): 0.00076 µM

CCOC(F)(F)c1nnc2cnc(-c3cnc(OCC(F)(F)F)c(F)c3)cn12
IC50 (Sodium channel protein type 5 subunit alpha (SCN5A, Homo sapiens, UniProt Q14524); ion current, inhibitor, patch clamp): 0.989 µM

Cc1[nH]c(N)nc1-c1ccnc(Nc2ccc(N3CCOCC3)cc2)c1
IC50 (MAPK10; enzyme activity, inhibitor, ELISA): 1.39 µM

NC(=O)c1ccc(C(=O)NOCc2ccccc2Cl)cc1
IC50 (SIRT6; enzyme activity, inhibitor, fluorescence): 11.4 µM

CCS(=O)(=O)Nc1ccc(C(=O)NC2CC3CCC2C3)cc1 (stereo not drawn)
IC50 (Pantothenate kinase 1 (Homo sapiens, UniProt Q8TE04); enzyme activity, inhibitor, ATP luminescence): 0.27 µM

CN(Cc1ccc(NC(=O)C2=Cc3cc(-c4ccc(OCCCO)cc4)ccc3CCC2)cc1)C1CCOCC1
IC50 (CCR2; calcium signal, antagonist): 0.045 µM

C=C(C)[C@H](CC=C(C)C)Cc1c(O)cc(O)c2c1O[C@H](c1ccccc1O)CC2=O
IC50 (FASN; enzyme activity, inhibitor, radiometric): 8.5 µM

Nc1nonc1-n1cc(C(=O)N/N=C/c2ccc(C(F)(F)F)cc2[N+](=O)[O-])nn1
IC50 (SIRT6; enzyme activity, inhibitor, fluorescence): 6.2 µM

NS(=O)(=O)c1ccc(C(=O)NOCc2ccccc2)cc1
IC50 (SIRT6; enzyme activity, inhibitor, fluorescence): 116 µM

c1ccc(Nc2ccc3c(n2)[nH]c2ccccc23)cc1
IC50 (ALK; enzyme activity, inhibitor, ELISA): > 10 µM

COc1cccc(-c2cc(C)[nH]n2)c1
IC50 (ALK; enzyme activity, inhibitor, TR-FRET): 170 µM

CN(C(=O)n1cnc(-c2ccc[n+]([O-])c2)c1)C1CCCCC1
IC50 (SLC47A1; transporter uptake, inhibitor; MDCK-II): > 33.3 µM

N#Cc1ccccc1CONC(=O)c1ccc(C(N)=O)cc1
IC50 (SIRT6; enzyme activity, inhibitor, fluorescence): 52.3 µM

COc1cc(NCC(=O)Nn2c(C)nc3ccc(Cl)cc3c2=O)cc(OC)c1OC
IC50 (CTSB; enzyme activity, inhibitor): 70.5 µM

COC(=O)[C@@]1(c2ccc(F)cc2F)C[C@@H]1Oc1ccc(C#N)cc1-c1cc(C)[nH]n1 (racemic)
IC50 (ALK; enzyme activity, inhibitor, TR-FRET): 0.041 µM

CSc1nc(C)c(-c2ccnc(N[C@H]3CC[C@H](NC(=O)c4ccccc4)CC3)c2)[nH]1
IC50 (MAPK10; enzyme activity, inhibitor, ELISA): 1.22 µM

OCc1cc(C(O)CNCCCCCCOCCCCc2ccccc2)ccc1O (stereo not drawn)
IC50 (C-C chemokine receptor type 5 (CCR5, Homo sapiens, UniProt P51681); calcium signal, antagonist): 64.6 µM

COc1cc(/C=N/n2c(C)nc3ccc(C)cc3c2=O)cc([N+](=O)[O-])c1O
IC50 (CTSB; enzyme activity, inhibitor): 107 µM

Cc1cc(-c2cc(C#N)ccc2O[C@H]2C[C@H]2c2ccc(F)cc2F)n[nH]1
IC50 (ALK; enzyme activity, inhibitor, TR-FRET): 0.08 µM

NC(=O)c1ccc(C(=O)NOCc2ccc(Sc3ccccc3Cl)c(C(F)(F)F)c2)cc1
IC50 (SIRT6; enzyme activity, inhibitor, fluorescence): 3.82 µM

Cc1ccc(C(=O)Nc2ccc(Oc3cc4cnn(C)c4cc3-c3cn[nH]c3)c(F)c2)c(=O)n1-c1ccc(F)cc1
IC50 (Angiopoietin-1 receptor (TEK, Homo sapiens, UniProt Q02763); enzyme activity, inhibitor, radiometric): 0.004 µM

NC(=O)c1ccc(C(=O)NOCc2ccc(C(F)(F)F)c(Cl)c2)cc1
IC50 (SIRT6; enzyme activity, inhibitor, fluorescence): 1.99 µM

CN(Cc1ccc(NC(=O)C2=Cc3cc(-c4ccc(OCCCF)cc4)ccc3CCC2)cc1)C1CCOCC1
IC50 (CCR2; calcium signal, antagonist): 0.13 µM

CNC(=O)c1cc2c(Oc3ccc(NC(=O)C4(C(=O)Nc5ccc(F)cc5)CC4)cc3)ccnc2cc1OC
IC50 (Vascular endothelial growth factor receptor 3 (FLT4, Homo sapiens, UniProt P35916); enzyme activity, inhibitor, radiometric): 0.006 µM

Cc1cc(-c2cccc(C(F)(F)F)c2)n[nH]1
IC50 (ALK; enzyme activity, inhibitor, TR-FRET): 60 µM

NC(=O)c1ccc(C(=O)NOCc2ccc(Sc3ccccc3)cc2)cc1
IC50 (SIRT6; enzyme activity, inhibitor, fluorescence): 1.78 µM

Cc1cc(-c2cccc(F)c2)n[nH]1
IC50 (ALK; enzyme activity, inhibitor, TR-FRET): 240 µM

Cc1ccc(CONC(=O)c2ccc(C(N)=O)cc2)cc1
IC50 (SIRT6; enzyme activity, inhibitor, fluorescence): 7.71 µM

Cc1cnc(-c2ccc(-c3ccc(NC(=O)Nc4c(F)cc(F)cc4F)cc3F)c3c2C(=O)NC3)[nH]1
IC50 (Mitogen-activated protein kinase kinase kinase kinase 1 (MAP4K1, Homo sapiens, UniProt Q92918); enzyme activity, inhibitor): 0.0115 µM
